Screening data from PubChem BioAssay.
Only some compounds are listed: those with a hit (about 1.2% of all), similar ones and a draw of the others.
APOBEC3G inh = blocks human APOBEC3G single-stranded DNA deamination; recombinant A3G, ssDNA deamination FAM/TAMRA fluorescence; inhibition, % at 20 µM; 0.28% of 330,000 active; Q9HC16;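 active = inhibition of at least 40% at 20 µM, with no more than 30% in the related APOBEC3A deaminase screen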;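 note: plate controls were DMSO wells with A3G for no effect and wells lacking A3G enzyme for full effect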
ABHD5-PLIN5 inh = inhibitors of human ABHD5-perilipin-5 interaction; AID 602281; 0.78% of 360,000 active; Split G. princeps luciferase complementation, luminescence, 4 h; Q00G26+Q8WTS1; inhibition, % at 4 µM;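 active = inhibition above the mean inhibition across every tested compound plus 3 SD, cut at about 22% in these data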;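 note: 0% = DMSO only wells and the 100% control is not disclosed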
APOBEC3A inh = blocks human APOBEC3A ssDNA deamination | P31941 | recombinant A3A, FAM/TAMRA ssDNA deamination fluorescence | inhibition, % at 20 µM | 0.41% of 330,000 active;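 active = at least 40% inhibition at 20 µM here, with at most 30% in a related deaminase screen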;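 note: plate controls were A3A with DMSO for no effect and wells lacking A3A enzyme for full effect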
FN deposition inh = fibronectin deposition inhibition; AH1F fibroblasts, Alexa488-fibronectin deposition fluorescence, overnight; 0.086% of 350,000 active; inhibition, % at 12.6 µM;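 active = mean inhibition across replicates of 30% or more, regardless of how many single replicates reach that level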;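 note: positive control wells lacked labelled fibronectin entirely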
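material = AH1F fibroblast monolayer depositing Alexa488-labelled fibronectin into matrix | amount = 10000 AH1F cells/well | buffer or medium = DMEM plus 2% serum, read in PBS | incubation = 1 h cell adhesion before compound, then overnight fibronectin incubation | detection = fluorescence at 485 nm excitation, 525 nm emission | evaluation = percent inhibition as loss of matrix-bound fibronectin fluorescence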
ABHD5-PLIN5 conf = confirmation of human ABHD5-PLIN5 interaction inhibitors. shares compounds with ABHD5-PLIN5 inh. biochemical ABHD5-PLIN5 interaction, luminescence. 67% of 2,200 active. inhibition, % at 4 µM; in the data active = inhibition above about 23%;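 note: 0% = DMSO vehicle wells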
HNF4 split-luc = counter-screen for ABHD5-PLIN5 inhibitors: HNF4 split-luciferase. HNF4 dimerization, luminescence, biochemical. shares compounds with ABHD5-PLIN5 inh. 77% of 2,200 active. inhibition, % at 4 µM;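 active = mean inhibition across replicate wells exceeding the computed hit threshold, cut at about 13% in these data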;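 note: light from luciferase halves that rejoin when HNF4 fusion proteins dimerize; 0% = DMSO only wells and the 100% control is not given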
* marks the source's active call; other numbers are inactive results; . = not tested or not shown.

SMILES	APOBEC3G inh	ABHD5-PLIN5 inh	APOBEC3A inh	FN deposition inh	ABHD5-PLIN5 conf	HNF4 split-luc
CC(C)(C)NCC(=Cc1ccccc1)C(=O)c1ccccc1	.	41*	.	13	69*	54*
O=C(NCc1cccnc1)/C(=C/c1ccc(-c2cccc(Cl)c2)o1)S(=O)(=O)c1ccccc1	0	48*	7	.	40*	39*
Cc1cccc(-c2nc(=S)c3c(n2Cc2ccco2)CCCC3)c1	0	28*	3	-5	7	11
O=C(Nc1cc2c(cc1Br)OCCCO2)c1cccnc1	-2	5	-2	.	.	.
CC1CN(c2ccc([N+](=O)[O-])c(NCCOc3ccccc3)c2)CCN1 (configuration not stated)	-6	29*	-3	7	16	0
CC1=CC(C)(C)Nc2ccc(OC(=O)c3cccnc3)cc21	1	78*	0	.	97*	72*
NC(=O)Cn1c(=O)n(Cc2ccco2)c(=O)c2c3c(sc21)CCCCC3	60	62*	88	0	26*	41*
CCC(c1nnnn1Cc1ccco1)N(Cc1ccccc1OC)Cc1cc2cc(C)ccc2[nH]c1=O (configuration not stated)	-6	8	-3	.	.	.
CCCC(=O)NC(c1ccco1)c1cc([N+](=O)[O-])c2cccnc2c1O (configuration not stated)	12	35*	27	10	17	24*
O=C(NCc1cccnc1)/C(=C\c1ccc(-c2cccc(Cl)c2)o1)S(=O)(=O)c1ccccc1	.	82*	.	.	97*	88*
O=C(C1CCCCC1)N1CC2(C1)[C@@H](c1ccccc1)[C@@H](CO)N2C(=O)NC1CCCC1	.	.	.	-4	.	.
C[C@@H]1CN([C@H](C)CO)S(=O)(=O)c2ccc(-c3ccccc3)cc2O[C@H]1CN(C)Cc1cccc(F)c1	.	.	.	-10	.	.
c1ccc2c(-c3nc4ccccc4[nH]3)cccc2c1	.	-4	.	6	.	.
CCCCC/C=C/C1=CC(=O)C[C@H](c2ccc(OC)cc2)C1	-11	4	0	13	.	.
C[C@@H]1CN([C@H](C)CO)C(=O)c2cc(N(C)C)ccc2O[C@H]1CN(C)CC1CCCCC1	.	.	.	2	.	.
CNc1ccc(Br)cc(C(=O)/C=C/c2cccc(OC)c2)c1=O	1	30*	16	-4	65*	49*
CC(=O)N1[C@H](CO)[C@@H](c2ccc(-c3cccc(F)c3)cc2)[C@H]1CNC(=O)C1CC1	.	.	.	6	.	.
Cc1oc2c(c1C(=O)c1ccccc1)C(=O)C(=O)c1ccccc1-2	7	-14	5	.	.	.
O=C(C#Cc1ccccc1)c1ccco1	-5	39*	-2	-10	54*	107*
Cn1c(CN2CCCC2)nc2cc(NC(=O)c3ccc(Cl)cc3)ccc21	-9	49*	1	-3	6	-1
COc1ccc(C=CC(=O)c2ccc(OC)c(OC)c2)cc1O	.	15	.	3	.	.
O=C(C[C@@H]1C[C@@H]2c3cc(NC(=O)NC4CCCC4)ccc3O[C@@H]2[C@H](CO)O1)NCc1ccc(-c2ccccc2)cc1	.	.	.	-18	.	.
CC(C)C[C@H]1CNC(=S)N1C[C@H]1CCCN1C[C@H](Cc1ccc(O)cc1)N1C[C@H](Cc2ccc(O)cc2)N(CCc2ccccc2)C1=S	.	23*	.	-5	8	2
COCC(=O)N1CC2(C1)[C@H](c1ccc(-c3ccccc3)cc1)[C@@H](CO)N2C(C)=O	.	.	.	5	.	.
O=C(OCc1nc2ccsc2c(=O)[nH]1)c1ccc(Cl)nc1	-6	-4	-2	3	.	.
SMILES	APOBEC3G inh	ABHD5-PLIN5 inh	APOBEC3A inh	FN deposition inh	ABHD5-PLIN5 conf	HNF4 split-luc
COCC(C)NC(=O)CCS(=O)(=O)c1nc(-c2ccc(OC)cc2)cc(C(F)(F)F)n1 (configuration not stated)	-4	14	-2	.	.	.
O=C(Cn1c(=O)n(Cc2ccco2)c(=O)c2c3c(sc21)CCCC3)Nc1ccccc1	-5	53*	-11	.	24*	10
Cc1nc2ccccc2n1CC(O)Cn1c2ccccc2c2ccccc21 (configuration not stated)	-4	29*	-1	-3	9	25*
CC(C)[C@@H]1C(=O)N[C@@H](c2ccc3c(c2)OCO3)C/C=C/C[C@H](C)Oc2ccccc2C(=O)N1C	.	.	.	8	.	.
O=C(COC(=O)/C=C/c1ccco1)NCc1ccccc1Cl	-4	-2	-2	-1	.	.
COc1ccc(C=CC(=O)c2ccc3cc(OC)c(OC)cc3c2)cc1OC	.	41*	.	6	41*	26*
